L major viab: Leishmania major promastigote growth inhibition, primary screen. Leishmania major promastigotes, resazurin fluorescence viability. inhibition, % at 10 µM. 200,000 compounds, 9% hits. AID 1063, 2008; in the data active = inhibition above about 50%;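 note: promastigotes grown with compound for 44 hours at 28 °C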
HSF1 activator: HSF-1 activators, primary screen, NIH3T3-HGL cells, MG132 stress, luminescence, single point. activation, % at 9 µM. AID 504408, 2011. NIH3T3-HGL HSF-1 luciferase reporter, 8 h; 100% = twice DMSO control signal. 300,000 compounds, 1.7% hits;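 active = mean replicate activation of at least 50% with a set share of replicates each reaching 50%; inconclusive = only one of those two conditions met; inactive = mean below 50% and too few replicates reaching it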
Hsp70 act: Hsp70 transcriptional activators, primary screen, cell-based, HeLa, Hsp70 promoter luciferase, luminescence, 10 µM; HeLa Hsp70 promoter luciferase reporter; scaled: vehicle 0, proteasome-inhibitor control 100%; activation, % at 10 µM; 200,000 compounds, 0.04% hits;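 active = activation above the mean across all tested compounds plus 3 SD, cutoff set per campaign, cut at about 5.5% in these data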
HSF1 inhib: HSF1 inhibitors in luciferase reporter cells, primary screen, cell-based, NIH3T3, luminescence | NIH3T3-HGL HSE-luciferase, MG132-induced, luminescence 8 h; hits give low values | activity change, negative = inhibition, % at 7.5 µM (by protocol) | 300,000 compounds, 0.77% hits;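 active = more than half of replicate wells show activity change below -50%, luminescence cut by over half; inconclusive = some wells, but at most half, below -50%; inactive = no replicate well below -50%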;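 note: luciferase reports HSF-1 transcriptional activity via heat shock element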
T cruzi repl: inhibitors of intracellular T. cruzi growth, primary screen, luminescence, NIH3T3 host cells; T. cruzi beta-gal in NIH3T3, 90 h; inhibition, % (test concentration not listed); 300,000 compounds, 1.4% hits; AID 1885, 2009;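 active = mean inhibition across valid replicates above about 55%, limit read from the data; inconclusive = mean below that limit but half or more replicates reach it; inactive = mean below it, under half of replicates reach it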;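 note: signal also drops with host cell toxicity which is not excluded here; higher percent means less beta-gal luminescence so fewer parasites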
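Read-out: Parasite load inhibition, % | Test system: Mouse NIH/3T3 fibroblasts infected with β-gal-expressing T. cruzi Tulahuen C4 | Amount: 5,000 cells/well | Medium: DMEM, 2% fetal bovine serum | Signal: GalScreen β-gal luminescence, detergent lysis, 60 min | Timing: 3 h attach, ≥90 h co-culture | Also added: Tulahuen C4 trypomastigotes, 5000/well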
Of the large screens only hits and unclear results are named; the others gave an inactive call. This is one part of a sample in which hits are shown more often than they occur.

COc1ccccc1NC(=O)C(C)OC(=O)/C=C/c1ccc2ccccc2n1 (configuration not stated)	HSF1 activator 63 (no result: L major viab, Hsp70 act)
S=c1[nH]c(-c2ccccc2)cn1/N=C/c1ccccc1Br	HSF1 activator 64
Cc1ccc(Cl)cc1N1CCN(C(c2ccc(C#N)cc2)c2nnnn2C2CCCC2)CC1 (configuration not stated)	L major viab 71 (no result: HSF1 activator, HSF1 inhib, T cruzi repl)
Cc1noc(C)c1CSc1nc2ccccc2[nH]1	none
Cc1cccc(NC2CCCCC2NS(=O)(=O)c2ccccc2)c1 (configuration not stated)	none (no result: L major viab, Hsp70 act)
Cc1ccsc1CN(C)C(=O)c1ccc(Oc2ccccc2)cc1	none (no result: L major viab, Hsp70 act)
COc1ccc(OC)c2nc(-c3ccc4c(c3)OCO4)ccc12	HSF1 activator 54 (no result: L major viab, Hsp70 act)
CN1CCN(NC(=O)c2cc([N+](=O)[O-])cc([N+](=O)[O-])c2)CC1	T cruzi repl 70
CC1(NC(=O)Nc2ccccc2)CCS(=O)(=O)C1 (configuration not stated)	none (no result: L major viab, Hsp70 act)
Fc1ccccc1-c1csc(=Nc2cccnc2)n1CC1CCCO1 (configuration not stated)	none (no result: HSF1 activator, HSF1 inhib)
O=C(NC1CCCCC1)C(c1cccnc1)N(C(=O)c1ccc(Cl)nc1)C1CCCCC1 (configuration not stated)	L major viab 55.5
O=S(=O)(c1ccc(Cl)cc1)N1CCC(O)(CN2CCN(Cc3ccccc3)CC2)CC1	L major viab 100.0
COc1ccccc1NC(=O)CN1CCCCC1	none
CC(=O)Nc1ccc(CN2CCN(c3cccc(C(F)(F)F)c3)CC2)cc1	L major viab 91
COc1cc(-c2cc(N)n(S(=O)(=O)c3ccc(F)cc3)n2)cc(OC)c1OC	none
Cc1ccccc1Cn1c(=N)n(CC(=O)c2ccc([N+](=O)[O-])cc2)c2ccccc21	L major viab 99.9 (no result: HSF1 activator, HSF1 inhib, T cruzi repl)
Cc1cc2ncn(/N=C/c3cc(Br)ccc3O)c2cc1C	none
CC(=O)N(CCN(C(C)=O)c1ccccc1)c1ccccc1	none
CCCCCCCCCCOC(=O)Cn1c(COc2ccc(OC)cc2)[n+](C)c2ccccc21	none (no result: L major viab, Hsp70 act)
Cc1ccc(Cn2ncc(Cl)c(Cl)c2=O)cc1	L major viab 60
COc1cc(/C=C2\C(=N)N3N=C(S(C)(=O)=O)SC3=NC2=O)cc(OC)c1OCCOc1cccc(C)c1	none (no result: L major viab, Hsp70 act)
COc1cccc(CNC(=O)c2ccccc2NC(=O)C2=C(C)OCCS2)c1OC	none (no result: L major viab, Hsp70 act)
S=C(NCC1CCCO1)Nc1ccccc1Cl (configuration not stated)	L major viab 64
CC(C)COc1ccc(C/C(N)=N/n2cnnc2)cc1	none
O=C(NCCCN1CCN(c2cccc(Cl)c2)CC1)c1cccc(N2CCCC2=O)c1	none
N#Cc1c(SCc2nc3ccccc3[nH]2)nc2c(c1C(F)(F)F)CCC2	none (no result: HSF1 activator, HSF1 inhib, T cruzi repl)
O=C(/C=C/c1cccc(F)c1)N(c1ccccn1)C1CCCCC1	none
COc1cc(/C=N/O)ccc1OCc1ccc(C(=O)O)cc1	HSF1 inhib -77
CCOC(=O)Cc1csc(NC(=O)Nc2ccc(OC(F)(F)F)cc2)n1	none (no result: L major viab, Hsp70 act)
Cc1ccc(N(CC(=O)NN=C2CCN(C)CC2)S(=O)(=O)c2ccccc2)c(C)c1	L major viab 59.6
CCCCCCCOc1ccc(OC(=O)c2cccnc2)cc1	T cruzi repl 57
O=C(c1ccc(Br)cc1)N1CCCC(c2nc(-c3cccs3)no2)C1 (configuration not stated)	L major viab 67
CCOC(=O)c1cnc2ccccc2c1NCc1ccco1	none (no result: L major viab, Hsp70 act)
CCOC(=O)/C(=N\Nc1ccccc1[N+](=O)[O-])c1csc(N)n1	L major viab 51.6
COc1ccc(C2C(C#N)=C(N)N(c3sc4c(c3C#N)CCCC4)C3=C2C(=O)CC(C)(C)C3)cc1 (configuration not stated)	L major viab 83
CC(C)N1CCN(Cc2ccc(Sc3nncn3C)o2)CC1CCO (configuration not stated)	none (no result: L major viab, Hsp70 act)
N#Cc1c(-c2ccccc2)c(-c2ccccc2)n(Cc2ccco2)c1NC(=O)c1cccs1	L major viab 62, HSF1 activator inconclusive
O=C1CCCN1CC(=O)N1CCCC(Nc2cccc(F)c2)C1 (configuration not stated)	none (no result: L major viab, Hsp70 act)
CC(O)CNCCCCOc1ccc(OCc2ccccc2)cc1 (configuration not stated)	L major viab 97
Nc1nnc(-c2cn(-c3ccccc3)nc2-c2ccc(Cl)cc2)o1	none (no result: L major viab, Hsp70 act)
CCOc1ccc(-c2nc(CSc3nnc(N)s3)cs2)cc1OC	none
CCN1CCN(C(CNS(=O)(=O)c2ccc(OC)cc2)c2cccnc2)CC1 (configuration not stated)	none
O=C(Nc1nnc(-c2ccc3c(c2)OCCO3)o1)C1CCCCC1	L major viab 72
COc1cc(-c2nc(-c3ccccc3)c(-c3cccs3)[nH]2)cc(OC)c1O	none
COc1ccc(C2C(C#N)=C(N)Oc3n[nH]c(C)c32)cc1CSc1ccccn1 (configuration not stated)	L major viab 98
COc1ccc(/C=C/c2nnc(NC(C)=O)s2)cc1	HSF1 activator 57 (no result: L major viab, Hsp70 act)
CC(Sc1nc(N)cc(=O)[nH]1)C(=O)Nc1cccc(Cl)c1 (configuration not stated)	L major viab 56
CCOC(=O)CC1=NN(c2ccccc2)C(=O)C1	none
COCC(=O)NC1(c2nnnn2CCOC(=O)Nc2ccc(Cl)cc2)CCCCC1	none
Cc1ccc(S(=O)(=O)Nc2ccccc2CNc2ncc(Br)cc2Br)cc1	L major viab 100
COc1ccc(OCC(=O)N2CCN(c3cccc(C(F)(F)F)c3)CC2)cc1	HSF1 inhib -87
CCCCN(CC)CCNC(=O)CCC(=O)Nc1ccc2nc(N3CCN(C)CC3)cc(C)c2c1	none
Cc1cc(C2C(C#N)=C(N)Oc3n[nH]c(C)c32)c(C)s1 (configuration not stated)	none
CSc1ccc(C(=S)N2CCN(CCO)CC2)cc1	L major viab 74.7
Cc1ccccc1NC(=S)NC1(C)CCS(=O)(=O)C1 (configuration not stated)	L major viab 54
COc1cc(Cl)ccc1NC(=S)N(CCCN1CCOCC1)Cc1cn(C)c2ccccc12	L major viab 89.4
CCc1ccc2c(c1)C(c1ccc([N+](=O)[O-])cc1)=NNC(c1ccc(Br)cc1)=N2	none
O=C(COc1cc(Cl)c(Cl)cc1Cl)Nc1ccncc1	none
COc1ccc(C2C(C#N)=C3NC(=O)c4c(sc5c4CCCCC5)N3C3=C2C(=O)CC(C)(C)C3)cc1 (configuration not stated)	L major viab 88
CCN(CC)S(=O)(=O)c1ccc2c(c1)nc(CCC(=O)OCC(=O)Nc1cc(OC)cc(OC)c1)n2C	L major viab 64
CCOC(=O)C(Nc1ccc2ccccc2c1)C(=O)OCC	HSF1 activator 59

Compound activity (PubChem)
